Data reported in ChEMBL document CHEMBL3576868 (J Med Chem, 2015).
Changes are numbered by the printed parent chain. pIC50: −log10 of the molar value. Calls of active or inactive are those of the source. No cut-off for these calls is given here.

Tests used:
[1] = system: T1, Beta-hexosaminidase subunit alpha (Homo sapiens), P06865 [G269S]; test: Chaperoning efficacy at HexA alpha G269S mutant in ATSD patient fibroblasts assessed as maximum increase in enzyme activity using MUGS substrate incubated for 1 to 2 hrs by spectrofluorometry relative to control
T1 sequence (whole entry): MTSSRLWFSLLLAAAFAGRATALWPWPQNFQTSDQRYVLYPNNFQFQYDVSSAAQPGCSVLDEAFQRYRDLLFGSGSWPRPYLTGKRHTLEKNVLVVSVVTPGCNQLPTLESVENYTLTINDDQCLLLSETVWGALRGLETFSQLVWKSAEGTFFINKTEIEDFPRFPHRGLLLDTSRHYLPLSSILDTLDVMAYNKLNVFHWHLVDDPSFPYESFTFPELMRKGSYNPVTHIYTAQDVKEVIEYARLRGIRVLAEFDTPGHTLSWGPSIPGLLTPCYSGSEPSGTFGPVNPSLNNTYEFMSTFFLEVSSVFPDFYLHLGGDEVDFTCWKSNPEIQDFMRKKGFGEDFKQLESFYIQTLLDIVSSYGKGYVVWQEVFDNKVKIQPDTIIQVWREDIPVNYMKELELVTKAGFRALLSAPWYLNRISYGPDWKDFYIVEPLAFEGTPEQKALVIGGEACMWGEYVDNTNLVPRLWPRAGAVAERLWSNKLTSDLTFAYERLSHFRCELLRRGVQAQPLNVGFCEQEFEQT
Outline: (§1)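 G269S-homozygous ATSD patient fibroblasts plated at 70−90% confluence and treated 5 days with serially diluted compound in DMEM/10% FBS, DMSO held at 1%. After PBS washes, cells were lysed in McIlvaine buffer pH 4.5 with 0.4% Triton X-100 and 0.025% HSA at 4 °C for 30 min. Lysate was incubated with MUGS (1.6 mM) at 37 °C for 1−2 h and stopped with 0.1 M MAP pH 10.5. Fluorescence read at Ex 365/Em 450 nm. Activity expressed relative to mock (1% DMSO) cells; triplicates.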

[2] = Toxicity against ATSD patient fibroblasts assessed as reduction in beta-galactosidase activity at >400 uM; format: cell-based; design: scale not given: the % may be the effect or the level left; settings: human, fibroblast
[3] = system: T1, Beta-hexosaminidase subunit alpha (Homo sapiens), P06865 [G269S]; test: Chaperoning efficacy at HexA alpha G269S mutant in ATSD patient fibroblasts assessed as drug level causing maximum increase in enzyme activity using MUGS substrate incubated for 1 to 2 hrs by spectrofluorometry relative to control; outline: as §1
[4] = system: T1, Beta-hexosaminidase subunit alpha (Homo sapiens), P06865 [G269S]; test: Chaperoning efficacy at HexA alpha G269S mutant in ATSD patient fibroblasts assessed as maximum increase in enzyme activity using MUGS substrate incubated for 1 to 2 hrs by spectrofluorometry relative to pyrimethamine
[5] = molecular target: T2, Beta-N-acetyl-D-hexosaminidase-A/B (Homo sapiens, UniProt P07686+P06865); test: Inhibition of human placental HexA using pNPGlcNAc substrate
T2 sequence (P07686 whole entry): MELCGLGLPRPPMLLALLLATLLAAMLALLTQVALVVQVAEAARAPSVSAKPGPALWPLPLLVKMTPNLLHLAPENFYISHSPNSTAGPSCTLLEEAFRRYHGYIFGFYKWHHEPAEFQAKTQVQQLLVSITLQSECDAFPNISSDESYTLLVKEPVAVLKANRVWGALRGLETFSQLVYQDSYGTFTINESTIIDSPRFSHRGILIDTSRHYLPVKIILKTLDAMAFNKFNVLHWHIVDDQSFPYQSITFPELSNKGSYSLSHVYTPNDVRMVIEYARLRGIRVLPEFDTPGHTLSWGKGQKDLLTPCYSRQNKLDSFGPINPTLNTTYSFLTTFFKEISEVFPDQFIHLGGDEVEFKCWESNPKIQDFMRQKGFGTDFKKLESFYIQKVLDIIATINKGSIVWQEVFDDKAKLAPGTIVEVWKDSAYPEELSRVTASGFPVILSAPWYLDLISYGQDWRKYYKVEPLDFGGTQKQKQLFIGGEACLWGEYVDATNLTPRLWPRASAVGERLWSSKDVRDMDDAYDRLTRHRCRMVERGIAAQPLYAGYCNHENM
T2 sequence (P06865 whole entry): T1 sequence (whole entry) with S269G

[6] = Toxicity against ATSD patient fibroblasts assessed as reduction in beta-galactosidase activity at; format: cell-based; settings: human, fibroblast
[7] = Toxicity against ATSD patient fibroblasts assessed as reduction in beta-galactosidase activity at >200 uM; format: cell-based; settings: human, fibroblast
[8] = molecular target: Beta-hexosaminidase subunit alpha (Homo sapiens, UniProt P06865, G269S); test: Inhibition of HexA alpha G269S mutant in ATSD patient fibroblasts using MUG substrate incubated for 1 to 2 hrs at pH 4.5 by spectrofluorometry
[9] = molecular target: T3, Dihydrofolate reductase (Homo sapiens) (UniProt P00374); test: Inhibition of human DHFR
T3 sequence (whole entry): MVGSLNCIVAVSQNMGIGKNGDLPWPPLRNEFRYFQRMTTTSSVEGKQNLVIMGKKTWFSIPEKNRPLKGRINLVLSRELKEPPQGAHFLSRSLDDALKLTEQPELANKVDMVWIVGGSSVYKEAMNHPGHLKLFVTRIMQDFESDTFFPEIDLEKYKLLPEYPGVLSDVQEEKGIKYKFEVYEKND

[10] = molecular target: Signal transducer and activator of transcription 3 (Homo sapiens) (UniProt P40763); test: Inhibition of STAT3 phosphorylation at 100 uM
Chain of Signal transducer and activator of transcription 3 (Homo sapiens) (P40763 whole entry): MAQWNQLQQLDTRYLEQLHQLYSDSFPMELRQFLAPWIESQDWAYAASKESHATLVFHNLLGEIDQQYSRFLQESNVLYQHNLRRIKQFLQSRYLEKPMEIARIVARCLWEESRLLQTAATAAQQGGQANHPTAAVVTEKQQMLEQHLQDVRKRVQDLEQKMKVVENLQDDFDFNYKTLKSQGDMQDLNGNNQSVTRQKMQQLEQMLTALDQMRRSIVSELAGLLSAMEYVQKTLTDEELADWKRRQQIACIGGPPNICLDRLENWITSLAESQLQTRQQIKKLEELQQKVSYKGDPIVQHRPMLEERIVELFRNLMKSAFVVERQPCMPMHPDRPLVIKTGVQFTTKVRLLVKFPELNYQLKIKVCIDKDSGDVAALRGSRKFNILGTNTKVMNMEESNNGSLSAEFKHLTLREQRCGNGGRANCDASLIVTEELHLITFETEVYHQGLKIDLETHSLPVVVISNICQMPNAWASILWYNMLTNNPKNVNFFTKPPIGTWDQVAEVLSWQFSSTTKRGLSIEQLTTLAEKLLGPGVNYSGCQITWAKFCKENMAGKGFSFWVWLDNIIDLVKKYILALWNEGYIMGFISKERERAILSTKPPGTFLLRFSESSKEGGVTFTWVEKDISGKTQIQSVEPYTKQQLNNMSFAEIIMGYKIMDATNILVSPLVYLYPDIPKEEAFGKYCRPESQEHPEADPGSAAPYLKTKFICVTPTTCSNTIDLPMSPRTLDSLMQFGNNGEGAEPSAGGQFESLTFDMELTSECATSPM

| SMILES | fold change (FC) [1] | Activity [2] | Activity [3] [µM] | IC50 [5] [µM] | further results |
| --- | --- | --- | --- | --- | --- |
| CCc1nc(N)nc(N)c1-c1cc(C)cc(C)c1 | 2.5 | > 60% | 100 | – | Activity [4]: 30% |
| CCc1nc(N)ncc1-c1ccc(C(F)(F)F)cc1 | – | – | – | > 400 | – |
| CCc1nc(N)nc(N)c1-c1ccc(C(F)(F)F)cc1 | 2.2 | > 60% | 30 | – | Activity [6]: Toxic |
| CCc1nc(N)nc(N)c1-c1ccccc1 | 2.7 | Non-toxic | – | – | Activity [7]: Toxic; pIC50 [8]: 4.57; inhibition [9]: Active; Activity [4]: 30% |
| Cc1nc(N)nc(N)c1-c1ccc(Cl)cc1 | – | – | – | > 560 | – |
| CCCc1nc(N)nc(N)c1-c1ccc(Cl)cc1 | 1.5 | – | – | – | – |
| CCc1nc(N)nc(N)c1-c1ccccc1C | 2.3 | > 60% | 100 | 43 | Activity [4]: 30% |
| CCc1nc(N)[nH]c(=O)c1-c1ccc(Cl)cc1 | – | – | – | > 2100 | – |
| CC(C)c1nc(N)nc(N)c1-c1ccc(Cl)cc1 | – | – | – | > 410 | – |
| CCc1nc(N)nc(N)c1-c1ccc(Cl)cc1 [PYRIMETHAMINE] | 2.1 | > 60% | 30 | – | Activity [6]: Toxic; inhibition [10]: Active; inhibition [9]: Active |
| CCc1nc(N)nc(N)c1-c1ccc(OC)cc1 | 2 | > 60% | 30 | 18 | Activity [6]: Toxic |
| CCc1nc(N)ncc1-c1ccc(Cl)cc1 | – | – | – | > 400 | – |
| NCc1nc(N)nc(N)c1-c1ccc(Cl)cc1 | – | – | – | 180 | – |
| CCCCc1nc(N)nc(N)c1-c1ccc(Cl)cc1 | – | – | – | > 1400 | – |
| CCc1ncncc1-c1ccc(C(F)(F)F)cc1 | – | – | – | > 940 | – |
| CCc1nc(N)nc(N)c1-c1ccc(C)cc1 | 1.7 | > 60% | 30 | 40 | Activity [6]: Toxic |
| CCc1nc(N)nc(N)c1-c1cccc(C)c1 | 2.9 | > 60% | 100 | – | Activity [4]: 30% |
